From ChEMBL document CHEMBL3877292, “Synthesis and evaluation of novel hybrids β-carboline-4-thiazolidinones as potential antitumor and antiviral agents” (Eur J Med Chem, 2016)

What was measured:
[1] = Antiproliferative activity against human HT-29 cells after 48 hrs by SRB assay; format: functional; settings: HT-29, 48 h
How it was run: (§1)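 Cells grown in RPMI 1640 with 5% FBS, with penicillin/streptomycin in experimental cultures. Exposed in triplicate to 0.25, 2.5, 25 and 250 µg/mL in DMSO/RPMI for 48 h at 37 °C under 5% CO2. Plates were TCA-fixed before (T0) and after treatment, then stained with sulforhodamine B and read at 540 nm. GI50 was obtained by non-linear regression against untreated growth. Doxorubicin served as positive control.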

Human alphaherpesvirus 1 = assay: Antiviral activity against Herpes simplex type I KOS; format: functional; settings: Human alphaherpesvirus 1, KOS
[2] = Antiproliferative activity against human U251 cells after 48 hrs by SRB assay; format: functional; settings: U-251, 48 h; how it was run: as §1
[3] = Antiproliferative activity against human MCF7 cells after 48 hrs by SRB assay; format: functional; settings: MCF7, 48 h; how it was run: as §1
[4] = Selectivity index, ratio of CC50 for Herpes simplex type I KOS infected African green monkey Vero cells to EC50 for Herpes simplex virus type 1 KOS; format: toxicity, cell-based; settings: Herpes simplex virus type 1 KOS infected Vero cells, read-out: Ratio CC50/EC50
How it was run: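 SI calculated as CC50/EC50. CC50 is the 50% cytotoxic concentration on Vero cells by sulforhodamine B, tested in triplicate from 0.1 to 1000 µg/mL. EC50 is the concentration protecting 50% of cells against HSV-1, with acyclovir as HSV-1 standard and drug-free cells as control.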

[5] = Antiproliferative activity against human 786-0 cells after 48 hrs by SRB assay; format: functional; settings: 786-0, 48 h; how it was run: as §1
[6] = Antiproliferative activity against human NCI-H460 cells after 48 hrs by SRB assay; format: functional; settings: NCI-H460, 48 h; how it was run: as §1
[7] = Cytotoxicity against African green monkey Vero cells after 48 hrs by SRB assay; format: toxicity, cell-based; settings: chlorocebus sabaeus
How it was run: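 Vero (ATCC CCL81) cells grown in DMEM with 10% FBS and gentamicin at 37°C, 5% CO2. Cells exposed in triplicate to 1000, 500, 100, 10, 1 and 0.1 µg/mL, with untreated cells as control. Viability read by sulforhodamine B colorimetry. CC50 is the concentration giving 50% cytotoxicity.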

[8] = Antiproliferative activity against human OVCAR3 cells after 48 hrs by SRB assay; format: functional; settings: OVCAR-3, 48 h; how it was run: as §1
[9] = Antiproliferative activity against human NCI/ADR-RES cells after 48 hrs by SRB assay; format: functional; how it was run: as §1
[10] = Antiproliferative activity against human UACC62 cells after 48 hrs by SRB assay; format: functional; settings: UACC-62, 48 h; how it was run: as §1
[11] = Antiproliferative activity against human PC3 cells after 48 hrs by SRB assay; format: functional; settings: PC-3, 48 h; how it was run: as §1
[12] = Cell cycle arrest in human 786-0 cells assessed as accumulation at G2/M phase at 1.25 uM after 24 hrs by propidium iodide staining-based flow cytometry (Rvb=36.5+/-1.1%); format: functional
How it was run: (§2)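 786-0 cells seeded at 3×10^4 cells/mL and grown 24 h, then serum-starved 24 h to synchronise. Treated in DMSO/RPMI for 24 h alongside DMSO vehicle and colchicine control. 1×10^5 cells in PBS were stained with propidium iodide for 20 min in the dark at room temperature, then analysed by flow cytometry. Results are mean ± standard error % cells from three experiments in triplicate; ANOVA/Tukey.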

[13] = Cell cycle arrest in human 786-0 cells assessed as accumulation at sub-G1 phase at 1.25 uM after 24 hrs by propidium iodide staining-based flow cytometry (Rvb=3.7+/-0.9%); format: functional; how it was run: as §2
[14] = Cell cycle arrest in human 786-0 cells assessed as accumulation at G1 phase at 1.25 uM after 24 hrs by propidium iodide staining-based flow cytometry (Rvb=47.1+/-1%); format: functional; how it was run: as §2
[15] = Cell cycle arrest in human 786-0 cells assessed as accumulation at S phase at 1.25 uM after 24 hrs by propidium iodide staining-based flow cytometry (Rvb=12.6+/-0.7%); format: functional; how it was run: as §2

SMILES	GI50 [1]	EC50 (Human alphaherpesvirus 1)	GI50 [2]	GI50 [3]	selectivity ratio [4]	GI50 [5]	GI50 [6]	CC50 at 48 h [7]	GI50 [8]	GI50 [9]	GI50 [10]	GI50 [11]	Activity [12]	Activity [13]	Activity [14]	Activity [15]
O=C(NN1C(=O)CSC1c1ccccc1)c1cc2c([nH]c3ccccc32)c(-c2cccc([N+](=O)[O-])c2)n1 (stereo not given)	> 100 µM	2.02 µM	> 100 µM	> 100 µM	534	> 100 µM	> 100 µM	1.08 mM	1.25 µM	> 100 µM						
CN(C)c1ccc(-c2nc(C(=O)NN3C(=O)CSC3c3ccccc3)cc3c2[nH]c2ccccc23)cc1 (stereo not given)	> 100 µM	0.8 µM	64.5 µM	> 100 µM	592	> 100 µM	> 100 µM	0.467 mM	> 100 µM	64.5 µM						
O=C(NN1C(=O)CSC1c1ccccc1)c1cc2c([nH]c3ccccc32)c(-c2ccccc2)n1 (stereo not given)	> 100 µM	2.15 µM	0.25 µM	19.1 µM	235	> 100 µM	> 100 µM	0.506 mM	1.58 µM	18.4 µM	80.4 µM	7.23 µM				
O=C(N/N=C1\SCC(=O)N1c1ccccc1)c1cc2c([nH]c3ccccc32)c(-c2ccccc2)n1	> 100 µM	78.9 µM	17.5 µM	28 µM	18.8	13.6 µM	37.2 µM	1.48 mM	17.5 µM	3.13 µM						
O=C1CS/C(=N\NC(=O)c2cc3c([nH]c4ccccc43)c(-c3ccccc3Cl)n2)N1	10.8 µM	> 100 µM		1.42 µM		6.1 µM	3.85 µM	0.766 mM	0.01 µM	> 100 µM						
CCN1C(=O)CS/C1=N\NC(=O)c1cc2c([nH]c3ccccc32)c(-c2ccc(OC)cc2)n1	9.62 µM	26.6 µM	1.95 µM	6.52 µM	65.2		8.56 µM	1.73 mM	6.52 µM	12.2 µM						
O=C(NN1C(=O)CSC1c1cccs1)c1cc2c([nH]c3ccccc32)c(-c2ccccc2)n1 (stereo not given)	> 100 µM		> 100 µM	> 100 µM		> 100 µM	> 100 µM		> 100 µM	> 100 µM	> 100 µM	> 100 µM				
O=C(N/N=C1\SCC(=O)N1c1ccccc1)c1cc2c([nH]c3ccccc32)c(-c2ccccc2F)n1	> 100 µM	> 100 µM	> 100 µM	> 100 µM		> 100 µM	> 100 µM	0.339 mM	> 100 µM	> 100 µM						
CN(C)c1ccc(-c2nc(C(=O)N/N=C3\SCC(=O)N3c3ccccc3)cc3c2[nH]c2ccccc23)cc1	38.1 µM	50 µM	12.5 µM	15 µM	16.4	3.97 µM	17.9 µM	0.817 mM	> 100 µM	35.4 µM						
CCN1C(=O)CS/C1=N\NC(=O)c1cc2c([nH]c3ccccc32)c(-c2ccccc2)n1	> 100 µM		0.46 µM	17.2 µM			> 100 µM		> 100 µM	8.89 µM						
COc1ccc(-c2nc(C(=O)N/N=C3/NC(=O)CS3)cc3c2[nH]c2ccccc23)cc1	16.5 µM			0.49 µM		9.98 µM	7.15 µM		1.12 µM	> 100 µM						
CCN1C(=O)CS/C1=N\NC(=O)c1cc2c([nH]c3ccccc32)c(-c2ccc(N(C)C)cc2)n1	65.7 µM	6.78 µM	63.3 µM	54.9 µM	243	6.61 µM	59 µM	1.65 mM	2.42 µM	2.6 µM						
O=C(NN1C(=O)CSC1c1ccccc1Cl)c1cc2c([nH]c3ccccc32)c(-c2ccccc2)n1 (stereo not given)	> 100 µM		> 100 µM	> 100 µM		> 100 µM	> 100 µM		> 100 µM	> 100 µM	> 100 µM	> 100 µM				
O=C(NN1C(=O)CSC1c1ccccc1)c1cc2c([nH]c3ccccc32)c(-c2ccccc2F)n1 (stereo not given)	> 100 µM	30.3 µM	84.1 µM	63.1 µM	21	> 100 µM	> 100 µM	0.637 mM	0.73 µM	> 100 µM						
CCN1C(=O)CS/C1=N\NC(=O)c1cc2c([nH]c3ccccc32)c(-c2ccccc2F)n1	> 100 µM	> 100 µM	> 100 µM	> 100 µM		> 100 µM	> 100 µM	2.98 mM	> 100 µM	> 100 µM						
O=C1CS/C(=N\NC(=O)c2cc3c([nH]c4ccccc43)c(-c3ccccc3)n2)N1	19.5 µM	102 µM	15.8 µM	11.4 µM	24.4	16.3 µM	18.2 µM	2.49 mM	9.88 µM	28.1 µM						
O=C1CS/C(=N\NC(=O)c2cc3c([nH]c4ccccc43)c(-c3ccccc3F)n2)N1	32.4 µM	19.6 µM	9.57 µM	11.9 µM	54.9	20.3 µM	21.1 µM	1.07 mM	12.3 µM	66.4 µM						
COc1cc2c(c(OC)c1OC)-c1ccc(OC)c(=O)cc1[C@@H](NC(C)=O)CC2													61.7%	9%	18.3%	11%
CCN1C(=O)CS/C1=N\NC(=O)c1cc2c([nH]c3ccccc32)c(-c2cccc([N+](=O)[O-])c2)n1	> 100 µM	86.5 µM	> 100 µM	> 100 µM	20.7	> 100 µM	> 100 µM	1.79 mM	> 100 µM	3.27 µM						
CCN1C(=O)CS/C1=N\NC(=O)c1cc2c([nH]c3ccccc32)c(-c2ccccc2Cl)n1	88.9 µM	> 100 µM	0.74 µM	6.84 µM			4.12 µM	1.4 mM	3.97 µM	0.25 µM						
O=C1CS/C(=N\NC(=O)c2cc3c([nH]c4ccccc43)c(-c3cccc([N+](=O)[O-])c3)n2)N1	> 100 µM			40.1 µM		16.1 µM	> 100 µM		> 100 µM	0.62 µM						
O=C(N/N=C1\SCC(=O)N1c1ccccc1)c1cc2c([nH]c3ccccc32)c(-c2cccc([N+](=O)[O-])c2)n1	2.28 µM	17.2 µM	1.59 µM	2.36 µM	67.8	1.53 µM	3.91 µM	1.17 mM	0.83 µM	0.19 µM						
